What all share (assay type): functional
One assay relates to Candida albicans. The assay can be described thus: Antimicrobial activity against Candida albicans after 16 to 18 hrs by serial dilution method. In a few lines: (§1)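 Serial dilutions of each compound, each inoculated with one standard drop of the prepared test culture. Incubation was 16–18 h at 37 °C. MIC was read as the highest dilution giving clear fluid with no turbidity.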

The test system of a further assay is Bacillus subtilis. The assay can be described thus: Antimicrobial activity against Bacillus subtilis after 16 to 18 hrs by serial dilution method. In a few lines: as §1
The test system of a further assay is Pseudomonas aeruginosa. The assay can be described thus: Antimicrobial activity against Pseudomonas aeruginosa after 16 to 18 hrs by serial dilution method. In a few lines:
as §1

The subject of another assay is Staphylococcus aureus. The assay can be described thus: Antimicrobial activity against Staphylococcus aureus after 16 to 18 hrs by serial dilution method. In a few lines:
as §1

The next assay relates to Escherichia coli. The assay can be described thus: Antimicrobial activity against Escherichia coli after 16 to 18 hrs by serial dilution method. In a few lines:
as §1

≈ marks a conversion by molar mass, not a printed value.

The MIC is the lowest concentration that inhibits growth of the organism.

`COc1ccc(-c2nnc(-c3cc(Cl)ccc3Br)o2)c(F)c1`: the minimal inhibitory concentration (MIC) came out at 3 µg/mL (≈ 7.82 µM) in the assay with Candida albicans; 6 µg/mL (≈ 15.6 µM) against Bacillus subtilis; 6 µg/mL (≈ 15.6 µM) in the assay with Pseudomonas aeruginosa; 6 µg/mL (≈ 15.6 µM) against Staphylococcus aureus; 6 µg/mL (≈ 15.6 µM) in the assay with Escherichia coli.
Consider `COc1ccc(-c2nnc(-c3cnc4ccccc4c3)o2)c(F)c1`, for which the MIC with Candida albicans, against Bacillus subtilis, in the assay with Pseudomonas aeruginosa, in the assay on Staphylococcus aureus and against Escherichia coli was 6 µg/mL (≈ 18.7 µM) throughout.
Take `COc1ccc(-c2nnc(-c3cc(F)cc(F)c3)o2)c(F)c1`: the MIC against Candida albicans, in the assay on Bacillus subtilis, in the assay on Pseudomonas aeruginosa, against Staphylococcus aureus and in the assay on Escherichia coli was 6 µg/mL (≈ 19.6 µM) in each case.
As for `OC(Cn1cncn1)(Cn1cncn1)c1ccc(F)cc1F` [FLUCONAZOLE], it took 6 µg/mL (≈ 19.6 µM) to inhibit growth against Candida albicans (MIC).
Take `COc1ccc(-c2nnc(-c3cc(C)on3)o2)c(F)c1`: the minimum inhibitory concentration (MIC) in the assay with Candida albicans came out at 3 µg/mL (≈ 10.9 µM); against Bacillus subtilis it was 12.5 µg/mL (≈ 45.4 µM); against Pseudomonas aeruginosa, 6 µg/mL (≈ 21.8 µM); in the assay with Staphylococcus aureus, 12.5 µg/mL (≈ 45.4 µM); in the assay on Escherichia coli it was 6 µg/mL (≈ 21.8 µM).
For `COc1ccc(-c2nnc(-c3ccc([N+](=O)[O-])c(F)c3)o2)c(F)c1`, the MIC against Candida albicans, in the assay with Bacillus subtilis, against Pseudomonas aeruginosa, in the assay with Staphylococcus aureus and against Escherichia coli was 6 µg/mL (≈ 18 µM) each time.
As to `COc1ccc(-c2nnc(-c3c([N+](=O)[O-])ccc(F)c3F)o2)c(F)c1`, the MIC against Candida albicans came to 6 µg/mL (≈ 17.1 µM); against Bacillus subtilis it was 6 µg/mL (≈ 17.1 µM); in the assay on Pseudomonas aeruginosa, 6 µg/mL (≈ 17.1 µM); against Staphylococcus aureus, 6 µg/mL (≈ 17.1 µM); against Escherichia coli, 12.5 µg/mL (≈ 35.6 µM).
With `NC(=O)N/N=C/c1ccc([N+](=O)[O-])o1` [NITROFURAZONE], the MIC in the assay with Bacillus subtilis came to 12.5 µg/mL (≈ 63.1 µM); in the assay on Pseudomonas aeruginosa, 12.5 µg/mL (≈ 63.1 µM); with Staphylococcus aureus, 12.5 µg/mL (≈ 63.1 µM); in the assay on Escherichia coli, 6 µg/mL (≈ 30.3 µM).
For the compound `COc1ccc(-c2nnc(-c3cccc(C#N)c3)o2)c(F)c1`, the MIC against Candida albicans, against Bacillus subtilis, in the assay with Pseudomonas aeruginosa, against Staphylococcus aureus and in the assay on Escherichia coli was 6 µg/mL (≈ 20.3 µM) each time.
As for `COc1ccc(-c2nnc(-c3ccc(Cl)nc3)o2)c(F)c1`, the MIC against Candida albicans amounted to 6 µg/mL (≈ 19.6 µM); in the assay with Bacillus subtilis, 6 µg/mL (≈ 19.6 µM); against Pseudomonas aeruginosa, 12.5 µg/mL (≈ 40.9 µM); against Staphylococcus aureus, 12.5 µg/mL (≈ 40.9 µM); against Escherichia coli, 6 µg/mL (≈ 19.6 µM).
As for `COc1ccc(-c2nnc(-c3ccccc3C(F)(F)F)o2)c(F)c1`, the MIC with Candida albicans, with Bacillus subtilis, against Pseudomonas aeruginosa, with Staphylococcus aureus and in the assay with Escherichia coli was 6 µg/mL (≈ 17.7 µM) throughout.
With `COc1ccc(-c2nnc(-c3ccc(F)c(F)c3F)o2)c(F)c1`, the MIC against Candida albicans stood at 6 µg/mL (≈ 18.5 µM); in the assay with Bacillus subtilis it was 6 µg/mL (≈ 18.5 µM); against Pseudomonas aeruginosa it was 3 µg/mL (≈ 9.25 µM); against Staphylococcus aureus it was 6 µg/mL (≈ 18.5 µM); against Escherichia coli, 3 µg/mL (≈ 9.25 µM).
Take `COc1ccc(-c2nnc(-c3cccc(Br)c3C)o2)c(F)c1`: the MIC with Candida albicans was 6 µg/mL (≈ 16.5 µM); against Bacillus subtilis, 6 µg/mL (≈ 16.5 µM); in the assay on Pseudomonas aeruginosa, 3 µg/mL (≈ 8.26 µM); in the assay with Staphylococcus aureus it was 6 µg/mL (≈ 16.5 µM); with Escherichia coli, 3 µg/mL (≈ 8.26 µM).
Regarding `COc1ccc(-c2nnc(-c3cccc(C)c3C)o2)c(F)c1`, the MIC against Candida albicans is 6 µg/mL (≈ 20.1 µM); with Bacillus subtilis it was 6 µg/mL (≈ 20.1 µM); with Pseudomonas aeruginosa it was 12.5 µg/mL (≈ 41.9 µM); against Staphylococcus aureus, 6 µg/mL (≈ 20.1 µM); in the assay with Escherichia coli, 6 µg/mL (≈ 20.1 µM).
On to `COc1ccc(-c2nnc(-c3ccc(F)cc3)o2)c(F)c1`, for which the MIC in the assay with Candida albicans is 6 µg/mL (≈ 20.8 µM); against Bacillus subtilis, 6 µg/mL (≈ 20.8 µM); in the assay on Pseudomonas aeruginosa it was 6 µg/mL (≈ 20.8 µM); in the assay with Staphylococcus aureus, 6 µg/mL (≈ 20.8 µM); against Escherichia coli, 12.5 µg/mL (≈ 43.4 µM).

(Values after ChEMBL document CHEMBL1154831, “Synthesis, characterization and biological activity of some new 1,3,4-oxadiazole bearing 2-flouro-4-methoxy phenyl moiety” (2010).)
